Activity calls are given as the source filed them. No cut-off for these calls is given here.
Key:
SH-SY5Y = experiment: Cytotoxicity against human SH-SY5Y cells assessed as reduction in cell viability after 56 hrs by MTT assay; assay type: functional, cell-based; details: Homo sapiens, SH-SY5Y, 56 h; read-out: EC50
[1] = AUC in athymic Nu/Nu Harlan mouse at 10 mg/kg, iv administered as single dose up to 24 hrs by LC-ESI-MS analysis; assay type: ADME, organism-based; set-up: time < 24 hr, dose 10 mg/kg, route intravenous; details: in vivo
[2] = Stability in Wistar Han rat liver microsomes assessed as mixed function oxidase mediated compound cleavage after 60 mins in presence of NADPH-regenerating system by LC-UV analysis; assay type: ADME; details: 1 h
In short: (§1)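 Substrate at 50 μM final, with rat or human liver microsomes at 1.0 mg/ml protein, in 50 mM Tris-HCl pH 7.4. Mix held 3.3 mM MgCl2, 1% acetonitrile and an NADPH-regenerating system (1.3 mM β-NADP, 3.3 mM glucose 6-phosphate, 0.4 U/ml G6PDH). Shaken 60 min at 37 °C, stopped with ice-cold acetonitrile. LC-UV gave % residual substrate versus a no-microsome control, mean of two replicates.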

A2780 [3] = experiment: Antitumor activity against human A2780 cells xenografted in athymic nu/nu Harlan mouse assessed as reduction in tumor growth at 10 mg/kg, ip bid administered for 8 consecutive days; assay type: functional, organism-based
Liver [4] = experiment: Stability in human liver microsomes assessed as mixed function oxidase mediated compound cleavage after 60 mins in presence of NADPH-regenerating system by LC-UV analysis; assay type: ADME, microsome; details: 1 h; in short: as §1
[5] = target: Nicotinamide phosphoribosyltransferase (Homo sapiens, UniProt P43490); experiment: Inhibition of NAMPT in human Jurkat T cells assessed as reduction in NAD levels; assay type: cell-based
Chain of Nicotinamide phosphoribosyltransferase (Homo sapiens, UniProt P43490) (P43490 whole entry): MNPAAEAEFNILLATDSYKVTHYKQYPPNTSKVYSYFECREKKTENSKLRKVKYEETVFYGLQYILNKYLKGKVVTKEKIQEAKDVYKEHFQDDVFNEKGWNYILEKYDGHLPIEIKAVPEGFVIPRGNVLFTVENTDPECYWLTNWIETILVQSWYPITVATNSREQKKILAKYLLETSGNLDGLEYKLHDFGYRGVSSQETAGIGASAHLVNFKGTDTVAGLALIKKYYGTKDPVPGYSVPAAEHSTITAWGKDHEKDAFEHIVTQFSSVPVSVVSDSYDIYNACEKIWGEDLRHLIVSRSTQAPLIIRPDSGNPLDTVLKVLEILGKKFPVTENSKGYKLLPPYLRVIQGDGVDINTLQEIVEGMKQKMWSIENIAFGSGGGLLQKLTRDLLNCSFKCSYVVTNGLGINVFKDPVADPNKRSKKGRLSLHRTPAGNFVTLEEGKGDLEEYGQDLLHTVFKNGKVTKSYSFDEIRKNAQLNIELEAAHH

Liver [6] = experiment: Drug metabolism in Wistar Han rat liver microsomes assessed as pyridine N-oxidation after 60 mins in presence of NADPH-regenerating system by LC-UV analysis; assay type: ADME, microsome; details: 1 h
In short: (§2)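 Metabolites were characterized by LC-ESI-MSn on supernatants of 60 min, 37 °C incubations. Each used 50 μM substrate with rat or human liver microsomes (1.0 mg/ml protein) in 50 mM Tris-HCl pH 7.4 with 3.3 mM MgCl2, 1% acetonitrile and an NADPH-regenerating system. Reactions were quenched with cold acetonitrile and centrifuged.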

Liver [7] = experiment: Stability in Wistar Han rat liver microsomes after 60 mins by LC-ESI-MS analysis; assay type: ADME, microsome; details: 1 h
[8] = Half life in athymic Nu/Nu Harlan mouse at 10 mg/kg, iv administered as single dose up to 24 hrs by LC-ESI-MS analysis; assay type: ADME, organism-based; details: in vivo
A2780 [9] = experiment: Cytotoxicity against human A2780 cells assessed as reduction in cell viability; assay type: functional, cell-based
Liver [10] = experiment: Stability in human liver microsomes after 60 mins by LC-ESI-MS analysis; assay type: ADME, microsome; details: 1 h
[11] = Volume of distribution in athymic Nu/Nu Harlan mouse at 10 mg/kg, iv administered as single dose up to 24 hrs by LC-ESI-MS analysis; assay type: ADME, organism-based; details: in vivo
[12] = target: Nicotinamide phosphoribosyltransferase (Mus musculus, UniProt Q99KQ4); experiment: Inhibition of recombinant mouse NAMPT expressed in bacterial expression system using nicotinamide as substrate after 1 hr by fluorescence based NMNAT-3 enzyme coupled assay; details: read-out: IC50
Chain of Nicotinamide phosphoribosyltransferase (Mus musculus, UniProt Q99KQ4) (Q99KQ4 whole entry): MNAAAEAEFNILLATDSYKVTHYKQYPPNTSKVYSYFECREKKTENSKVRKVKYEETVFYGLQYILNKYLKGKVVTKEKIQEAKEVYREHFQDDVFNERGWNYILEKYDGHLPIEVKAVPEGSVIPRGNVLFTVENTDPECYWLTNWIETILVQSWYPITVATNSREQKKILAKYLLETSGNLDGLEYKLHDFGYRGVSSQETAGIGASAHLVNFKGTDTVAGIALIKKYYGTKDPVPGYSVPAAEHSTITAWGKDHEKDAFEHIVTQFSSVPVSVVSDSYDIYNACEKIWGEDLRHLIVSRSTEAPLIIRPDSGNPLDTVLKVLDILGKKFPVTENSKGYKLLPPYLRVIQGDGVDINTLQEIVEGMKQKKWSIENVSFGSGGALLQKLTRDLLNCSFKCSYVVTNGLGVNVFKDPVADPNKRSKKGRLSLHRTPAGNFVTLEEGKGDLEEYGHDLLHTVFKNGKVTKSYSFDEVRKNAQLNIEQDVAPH

[13] = Drug metabolism in human liver microsomes assessed as mixed function oxidase mediated compound cleavage by measuring compound remaining after 60 mins in presence of NADPH-regenerating system by LC-UV analysis; assay type: ADME; details: read-out: Stability; in short: as §1
[14] = Clearance in athymic Nu/Nu Harlan mouse at 10 mg/kg, iv administered as single dose up to 24 hrs by LC-ESI-MS analysis; assay type: ADME, organism-based; details: in vivo
Liver [15] = experiment: Drug metabolism in human liver microsomes assessed as pyridine N-oxidation after 60 mins in presence of NADPH-regenerating system by LC-UV analysis; assay type: ADME, microsome; details: 1 h; in short: as §2
[16] = Drug metabolism in Wistar Han rat liver microsomes assessed as mixed function oxidase mediated compound cleavage by measuring compound remaining after 60 mins in presence of NADPH-regenerating system by LC-UV analysis; assay type: ADME; details: read-out: Stability; in short: as §1
Liver [17] = experiment: Drug level in Wistar Han rat liver microsomes treated with N-(biphenyl-2-yl)-8-(4-(pyridin-3-yl)-1H-1,2,3-triazol-1-yl)octanamide after 60 mins by LC-ESI-MS analysis; assay type: ADME, microsome
Liver [18] = experiment: Drug level in human liver microsomes treated with N-(biphenyl-2-yl)-8-(4-(pyridin-3-yl)-1H-1,2,3-triazol-1-yl)octanamide after 60 mins by LC-ESI-MS analysis; assay type: ADME, microsome

c1ccc(-c2ccccc2-c2cn(CCCCCCCc3cn(-c4cccnc4)nn3)nn2)cc1
EC50 (SH-SY5Y): 84.2 nM

c1ccc(-c2ccccc2CNCCCCCCCn2cc(-c3cccnc3)nn2)cc1
EC50 (SH-SY5Y): 237 nM

c1ccc(-c2ccccc2-c2cn(CCCCCCCn3cc(-c4cccnc4)nn3)nn2)cc1
AUC at 24 h [1]: 2250 ng·h/mL
Stability [2]: Stable
inhibition (A2780 [3]): inactive
Stability (Liver [4]): Stable
IC50 [5]: 7.8 nM
Drug metabolism (Liver [6]): Metabolite_Detected
Stability (Liver [7]): Stable
half-life [8]: 1.48 h
IC50 (A2780 [9]): 5.8 nM
Stability (Liver [10]): Stable
Vd [11]: 9.4 L/kg
IC50 [12]: 8.1 nM
remaining at 1 h [13]: 87%
clearance [14]: 74 mL/min/kg
Drug metabolism (Liver [15]): Metabolite_Detected
remaining at 1 h [16]: 47%
EC50 (SH-SY5Y): 9.1 nM

c1ccc(-c2ccccc2-n2cc(CCCCCCCn3cc(-c4cccnc4)nn3)nn2)cc1
EC50 (SH-SY5Y): 55.1 nM

O=C(CCCCCCCc1cc(-c2cccnc2)on1)Nc1ccccc1-c1ccccc1
IC50 [12]: 49.9 nM
EC50 (SH-SY5Y): 59.8 nM

O=C(Nc1ccccc1-c1ccccc1)OCCCCCCCCn1cc(-c2cccnc2)nn1
EC50 (SH-SY5Y): 255 nM

O=S(=O)(NCCCCCCn1cc(-c2cccnc2)nn1)c1ccccc1-c1ccccc1
EC50 (SH-SY5Y): 100 nM

c1ccc(-c2ccccc2OCc2ccc(CCn3cc(-c4cccnc4)nn3)cc2)cc1
EC50 (SH-SY5Y): 160 nM

O=C(CCCCCCCc1cnc(-c2cccnc2)s1)Nc1ccccc1-c1ccccc1
EC50 (SH-SY5Y): 5250 nM

c1ccc(-c2ccccc2OCCCc2ccc(-n3cc(-c4cccnc4)nn3)cc2)cc1
EC50 (SH-SY5Y): 71 nM

c1ccc(-c2ccccc2Oc2ccc(CCCn3cc(-c4cccnc4)nn3)cc2)cc1
EC50 (SH-SY5Y): > 500 nM

c1ccc(-c2ccccc2OCCc2ccc(Cn3cc(-c4cccnc4)nn3)cc2)cc1
IC50 [12]: 15.6 nM
EC50 (SH-SY5Y): 2.4 nM

O=C(NCCCCCCn1cc(-c2cccnc2)nn1)Nc1ccccc1-c1ccccc1
EC50 (SH-SY5Y): 43 nM

Nc1ccccc1-c1ccccc1
Drug metabolism (Liver [17]): Metabolite_Detected
Drug metabolism (Liver [18]): Metabolite_Detected

O=C(CCCCCCCc1nnc(-c2cccnc2)[nH]1)Nc1ccccc1-c1ccccc1
IC50 [12]: 269 nM
EC50 (SH-SY5Y): 82.9 nM

O=S(=O)(NCCCCCCCn1cc(-c2cccnc2)nn1)c1ccccc1-c1ccccc1
EC50 (SH-SY5Y): 99.2 nM

O=C(Nc1ccccc1-c1ccccc1)OCCCCCCn1cc(-c2cccnc2)nn1
EC50 (SH-SY5Y): 34 nM

c1ccc(-c2ccccc2CNCCCCCCCCn2cc(-c3cccnc3)nn2)cc1
EC50 (SH-SY5Y): 205 nM

O=C(NCCCCCCCCn1cc(-c2cccnc2)nn1)c1ccccc1-c1ccccc1
EC50 (SH-SY5Y): 194 nM

c1ccc(-c2ccccc2-c2cn(CCCCCCn3cc(-c4cccnc4)nn3)nn2)cc1
EC50 (SH-SY5Y): 36.6 nM
